Measured values pooled from the literature.
Protocols differ between the studies behind these lines. pIC50: −log10 of the molar value. In brackets after ≈: the same amount, converted by molar mass.

SMILES	tested on	test	setting	measurement	value
O=C(CN1C(=O)/C(=C/c2cccc([N+](=O)[O-])c2)SC1=S)Nc1ccccc1	PC-3	cell growth or viability, MTT	10 µM	inhibition	17.6%
CO/N=C1\CN(c2nc3c(cc2F)c(=O)c(C(=O)O)cn3C2CC2)CC1CN (stereo not drawn)	Moraxella catarrhalis	microbial growth	–	MIC	2 µg/mL (≈ 5.14 µM)
COc1ccc(-c2ccc(-c3ccc(C(=N)N)nc3)s2)cc1Cl	U-251	cell growth or viability, SRB	–	GI50	1820 nM
O=C(Cc1c[nH]c2ccccc12)Nc1ccc(I)cc1	–	ABTS scavenging	–	pIC50	6.18
O=C(Nc1ccccc1-c1ccc(F)c(F)c1)c1nccnc1C(F)(F)F	Colletotrichum gloeosporioides	microbial growth	–	EC50	> 100 µg/mL
Cc1ccc(Cl)cc1NC(=O)Cc1c[nH]c2ccccc12	–	ABTS scavenging	–	pIC50	5.89
COc1cccc(NC(=O)CN2C(=O)/C(=C/c3ccco3)SC2=S)c1	A549	cell growth or viability, MTT	10 µM	inhibition	13.7%
O=C(Cc1c[nH]c2ccccc12)Nc1ccc(F)c(F)c1	–	ABTS scavenging	–	pIC50	5.97
O=C(CN1C(=O)/C(=C/c2ccccc2O)SC1=S)Nc1ccccc1	A549	cell growth or viability, MTT	10 µM	inhibition	34.5%
COc1cc(Nc2nccc(-c3cnn4nc(OC)ccc34)n2)cc(C(F)(F)F)c1	NCI-H2286	cell growth or viability, ATP luminescence	–	pIC50	6.80
O=C(Cc1c[nH]c2ccccc12)Nc1cccc(F)c1	–	ABTS scavenging	–	pIC50	5.95
O=C(CN1C(=O)/C(=C/c2cccc(O)c2)SC1=S)Nc1ccccc1	PC-3	cell growth or viability, MTT	10 µM	inhibition	12.6%
